# High-throughput results: PubChem, The Scripps Research Institute Molecular Screening Center
# ASAP1 inh = inhibitors of human ASAP1 ArfGAP activity, primary screen, biochemical, fluorescence polarization; inhibition, % at 16.5 µM; actives 0.19% (n = 360,000); Arf-GAP with SH3 domain, ANK repeat and PH domain-containing protein 1 (Homo sapiens), …; ASAP1-stimulated ARF1 GTP hydrolysis, GDP FP detection; in the data active means inhibition above about 25%;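 further: 0% = vehicle with enzyme and substrate and 100% = no enzyme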
# Target sequence (Q9ULH1 325-724 limits assumed): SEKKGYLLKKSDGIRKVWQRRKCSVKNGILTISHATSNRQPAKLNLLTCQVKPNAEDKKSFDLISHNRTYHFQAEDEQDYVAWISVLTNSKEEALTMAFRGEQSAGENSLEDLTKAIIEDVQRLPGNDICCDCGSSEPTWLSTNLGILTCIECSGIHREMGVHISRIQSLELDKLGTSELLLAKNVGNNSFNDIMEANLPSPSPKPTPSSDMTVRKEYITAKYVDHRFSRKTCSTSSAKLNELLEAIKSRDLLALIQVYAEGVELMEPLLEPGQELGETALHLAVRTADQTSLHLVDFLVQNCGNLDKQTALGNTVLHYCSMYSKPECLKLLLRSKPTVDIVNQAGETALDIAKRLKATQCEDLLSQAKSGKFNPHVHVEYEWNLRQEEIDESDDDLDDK
# UHRF1 binding = UHRF1 methylated DNA binding inhibitors, primary screen, counter-screen for MBD2 inhibitor project, biochemical, TR-FRET, human UHRF1, single concentration. AID 687016, 2013. UHRF1 binding to methylated oligo. E3 ubiquitin-protein ligase UHRF1 (Homo sapiens), Q96T88. actives 0.75% (n = 370,000). inhibition, % at 4.4 µM; in the data active means inhibition above about 21%;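 further: UHRF1 SRA domain binding a hemimethylated CpG hairpin DNA probe; 0% = median of test compound wells and 100% = reference inhibitor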
# MBD2 inh = inhibitors of MBD2 binding to methylated DNA, primary screen, biochemical, TR-FRET, DNA-binding domain, human. MBD2 binding to methylated oligonucleotide. inhibition, % at 4.4 µM. actives 0.31% (n = 370,000). AID 686964, 2013. Methyl-CpG-binding domain protein 2 (Homo sapiens), Q9UBB5; in the data active means inhibition above about 13%
# TCR-CD3 inh = inhibitors of human TCR-CD3 interaction, primary screen, biochemical, fluorescence, TAMRA-labeled TCR probe; AID 651800, 2012; actives 0.37% (n = 360,000); T-cell receptor (TCR); inhibition, % at 9.4 µM; in the data active means inhibition above about 19%;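 further: recombinant mutant TCR 2C K166C tagged with TAMRA read by polarization; 0% = receptor in buffer alone and 100% = receptor with positive control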
# LEDGF integ inh = blockers of LEDGF/p75-dependent integrase strand transfer – biochemical, TR-FRET, high throughput, primary screen. actives 0.64% (n = 370,000). inhibition, % at 3.7 µM. TR-FRET IN-LEDGF/p75 DNA integration, Eu/Cy5. HIV-1 integrase (with human LEDGF/p75);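 active means inhibition above the screen-wide mean plus 3 SD, cut at about 13% in these data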;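 further: signal is the Cy5 over europium emission ratio at 671 and 618 nm; 0% = plate median of compound wells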
# ARFGAP1 inh = inhibitors of rat ARFGAP1 GAP activity, primary screen, biochemical, fluorescence polarization, GDP tracer | Arfgap1-stimulated ARF1 GTP hydrolysis, GDP FP detection | inhibition, % at 16.5 µM | actives 0.26% (n = 360,000) | AID 651572, 2012;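 active means inhibition above a per-plate limit, mean inhibition of low control wells plus 3 SD, cut at about 25% in these data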;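 further: 0% = DMSO wells with enzyme and 100% = wells lacking Arfgap1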
#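 Assay system: Rat Arfgap1 GAP domain (His6, aa 1-136), purified enzyme | Buffer or medium: HEPES 25 mM pH 7.5, NaCl 150 mM, MgCl2, DTT | Schedule: GTP hydrolysis reaction 2 h at 25 °C | Signal: FP of antibody-bound GDP Alexa 633 tracer, ex 620/em 688 nm | Measure: Percent inhibition of Arfgap1-stimulated GTP hydrolysis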
# IN multimer act = HIV-1 IN multimer formation enhancers, counter-screen for LEDGF/p75 integration inhibitor project, biochemical, TR-FRET. shares compounds with LEDGF integ inh. TR-FRET HIV-1 integrase multimerization. activation, % at 7.7 µM. actives 17% (n = 2,000); in the data active means activation above about 8.9%
# TR-FRET interf = TR-FRET optical interference artefacts, confirmation, artefact control for LEDGF/p75-dependent integration inhibitor project, biochemical, HIV-1 IN multimerization; shares compounds with LEDGF integ inh; TR-FRET optical interference counterscreen; inhibition, % at 7.7 µM; 2,000 tested, under 10 active; AID 1053135, 2014;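 active means inhibition above the mean over all tested compounds plus 3 SD, which no compound reached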;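 further: 0% = integrase with antibodies and DMSO and 100% = antibodies without integrase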
# LEDGF integ conf = inhibitors of HIV-1 IN-LEDGF/p75 DNA integration, confirmation, biochemical, TR-FRET | inhibition, % at 3.7 µM | TR-FRET LEDGF/p75-dependent HIV-1 integration | shares compounds with LEDGF integ inh | actives 36% (n = 2,000); in the data active means inhibition above about 14%
# * = called active by the depositor; nt = no result shown. Only some compounds are listed: those with a hit (about 2% of all), similar ones and a draw of the others.
SMILES,ASAP1 inh,UHRF1 binding,MBD2 inh,TCR-CD3 inh,LEDGF integ inh,ARFGAP1 inh,IN multimer act,TR-FRET interf,LEDGF integ conf
Cc1ccc(-c2c(C(=O)O)c(C(=O)O)c3n2CSC3)cc1,-15,2,-4,8,14*,5,0,-1,-5
C#CCN1C=CC(=O)[C@@H](OC(=O)Nc2ccc(C)cc2)[C@H]1c1ccccc1Br,4,-2,0,2,1,9,nt,nt,nt
N#Cc1c(NC(=O)CSc2ncnc3sccc23)oc(-c2ccco2)c1-c1ccco1,5,17,12,1,27*,15,14*,-48,58*
CC(C)NC(=O)OC[C@@H]1CSCCS(=O)(=O)N1,3,0,-2,-3,0,-8,nt,nt,nt
COc1ccc(NC(=O)CN(C)C(=O)c2cccc(Oc3ccccc3)c2)cc1,5,-1,2,-6,-7,3,nt,nt,nt
O=[N+]([O-])c1cccc(/C=C/c2ccncc2)c1,18,-10,0,-5,19*,-2,0,1,0
CCOC(=O)N1CCN(C(=O)COc2ccc(S(=O)(=O)NC3CCCCC3)cc2C)CC1,-10,-1,-8,4,16*,-5,2,-7,-2
Cc1ccc(SCC(=O)N2CCN(c3ccccn3)CC2)cc1,12,1,4,-2,-4,14,nt,nt,nt
Cc1ccc(CN2C(=O)c3ccccc3C2c2nnnn2-c2c(C)cccc2C)cc1 (stereo not given),-12,-1,-3,0,-3,-4,nt,nt,nt
O=C(NCCc1ccc(Cl)cc1)C1COc2ccccc2O1 (stereo not given),1,-1,4,-4,-3,0,nt,nt,nt
Cc1cc(C=O)c(C)n1-c1ccc(Cl)c(C(=O)O)c1,9,47*,3,2,21*,8,0,-1,21*
COc1ccc(NC(=S)NC(NC(=O)/C=C/c2ccccc2)C(Cl)(Cl)Cl)cc1 (stereo not given),-3,0,-5,-3,2,-5,nt,nt,nt
O=C(O)c1cc(-c2ccco2)[nH]n1,-14,12,3,6,15*,-2,2,-10,4
O=c1[nH]c2cc3c(cc2cc1CN(Cc1nnnn1CC1CCCO1)C1CCCCC1)OCO3 (stereo not given),-2,-8,-7,-2,18*,4,2,-6,-2
O=C1CC(Nc2ccc(N3CCOCC3)cc2)C(=O)N1c1ccccc1F (stereo not given),1,-4,-7,4,15*,10,1,-7,0
O=c1cc(-c2ccc(Cl)c(Cl)c2)[nH][nH]1,11,7,-7,-4,15*,16,2,-7,14*
Cc1ncc([N+](=O)[O-])n1CC(=O)Nc1ccc(F)c(Cl)c1,-16,0,4,-3,4,-2,nt,nt,nt
